ChEMBL document CHEMBL1139869, “Design and synthesis of novel quinolinone-3-aminoamides and their alpha-lipoic acid adducts as antioxidant and anti-inflammatory agents” (2007)
The source made the active and inactive calls. The calls are words filed in the database; no cut-off is given here.

How the values were obtained:
[1] = molecular target: T1, Seed linoleate 13S-lipoxygenase-1 (Glycine max) (UniProt P08170); test: Inhibition of soybean lipoxygenase at 0.1 mM
T1 sequence (whole entry): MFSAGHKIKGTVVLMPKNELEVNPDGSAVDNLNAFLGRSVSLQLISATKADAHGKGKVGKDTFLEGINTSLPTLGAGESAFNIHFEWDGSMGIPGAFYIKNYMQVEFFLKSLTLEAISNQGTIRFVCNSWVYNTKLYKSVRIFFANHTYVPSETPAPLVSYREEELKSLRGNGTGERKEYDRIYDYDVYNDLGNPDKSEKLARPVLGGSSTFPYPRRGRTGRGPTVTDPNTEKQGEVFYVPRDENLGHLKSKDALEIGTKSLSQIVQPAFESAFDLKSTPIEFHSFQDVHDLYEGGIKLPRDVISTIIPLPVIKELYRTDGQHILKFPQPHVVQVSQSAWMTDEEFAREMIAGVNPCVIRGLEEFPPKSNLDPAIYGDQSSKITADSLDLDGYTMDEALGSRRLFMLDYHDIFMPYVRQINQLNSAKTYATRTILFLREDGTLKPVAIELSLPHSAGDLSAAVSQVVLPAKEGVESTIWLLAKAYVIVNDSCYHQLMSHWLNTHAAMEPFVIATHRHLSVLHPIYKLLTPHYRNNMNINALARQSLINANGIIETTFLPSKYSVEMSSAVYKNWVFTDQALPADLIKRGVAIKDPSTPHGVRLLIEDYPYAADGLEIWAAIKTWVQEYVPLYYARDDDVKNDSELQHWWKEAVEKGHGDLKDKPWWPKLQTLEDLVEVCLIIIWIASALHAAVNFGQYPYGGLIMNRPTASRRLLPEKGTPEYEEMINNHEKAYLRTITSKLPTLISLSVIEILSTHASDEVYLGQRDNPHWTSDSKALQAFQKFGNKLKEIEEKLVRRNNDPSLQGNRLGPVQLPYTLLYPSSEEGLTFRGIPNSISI
Outline: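 Soybean lipoxygenase solution (1/9 × 10⁴ w/v in saline) was incubated at room temperature with sodium linoleate (0.1 mM) and compound dissolved in ethanol. UV absorbance-based read-out. At least triplicate.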

[2] = tested on: Rattus norvegicus; test: Inhibition of carrageenan-induced Fischer 344 rat paw edema at 0.01 mmol/kg, ip; format: functional; conditions: Fischer 344, ip
Outline: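 Fischer 344 rats (150-200 g), both sexes, pregnant females excluded; 6-15 per group. Paw edema was induced by intradermal injection of 0.1 mL 2% carrageenin in water into the right hind paw. Compound at 0.01 mmol/kg, suspended in water with a few drops of Tween 80, was given ip at the same time. Rats were euthanized at 3.5 h. Injected minus uninjected paw weight was expressed as % inhibition versus water-treated controls. Mean of two experiments.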

[3] = Antioxidant activity assessed as DPPH reducing activity at 0.1 mM after 20 mins; format: functional; design: scale not given: the % may be the effect or the level left
Outline: (§1)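 DPPH in absolute ethanol was mixed with an equal volume of compound in ethanol (0.1 or 0.5 mM); ethanol served as control. Absorbance at 517 nm was read after 20 and 60 min at room temperature. At least triplicate.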

[4] = Antioxidant activity assessed as DPPH reducing activity at 0.1 mM after 60 mins; format: functional; design: scale not given: the % may be the effect or the level left; outline: as §1
[5] = Antioxidant activity assessed as DPPH reducing activity at 0.5 mM after 20 mins; format: functional; design: scale not given: the % may be the effect or the level left; outline: as §1
[6] = Antioxidant activity assessed as DPPH reducing activity at 0.5 mM after 60 mins; format: functional; design: scale not given: the % may be the effect or the level left; outline: as §1
[7] = Antioxidant activity assessed as DMSO hydroxyl radical scavenging activity at 0.1 mM; format: functional
Outline: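 Hydroxyl radicals generated by Fe3+/ascorbic acid; reaction mix contained EDTA 0.1 mM, Fe3+ 167 µM, DMSO 33 mM and ascorbic acid 10 mM in 50 mM phosphate buffer pH 7.4, with test compound at 0.1 mM. Incubated 30 min at 37 °C, then stopped with trichloroacetic acid (17% w/v). Formaldehyde from DMSO oxidation was measured by the Nash method at 425 nm. At least triplicate.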

Cn1c(=O)c(C(=O)Nc2ccc(N)cc2)c(O)c2ccccc21
inhibition [1]: 50.8%
inhibition in vivo at 10 µmol/kg [2]: 69.5%
Activity [3]: 90.2%
Activity [4]: 88.1%
Activity [5]: 85.1%
Activity [6]: 83.7%
Activity [7]: 20.7%

Cn1c(=O)c(C(=O)NCCCCCCNC(=O)CCCCC2CCSS2)c(O)c2ccccc21 (stereo unspecified)
inhibition [1]: 79.1%
inhibition in vivo at 10 µmol/kg [2]: 53%
Activity [3]: 9.1%
Activity [4]: 13%
Activity [5]: 28.4%
Activity [6]: 38.8%
Activity [7]: 28.6%

O=C(O)CCCCC1CCSS1 (stereo not drawn) [LIPOIC ACID, ALPHA]
inhibition [1]: 29.1%
inhibition in vivo at 10 µmol/kg [2]: 29.6%
Activity [3]: 20.3%
Activity [4]: 27.1%
Activity [5]: 5.2%
Activity [6]: 6.8%
Activity [7]: 38.6%

Cn1c(=O)c(C(=O)NCCN)c(O)c2ccccc21
inhibition [1]: 99.5%
inhibition in vivo at 10 µmol/kg [2]: 67%
Activity [3]: 5.6%
Activity [4]: 11.5%
Activity [5]: 20.9%
Activity [6]: 37.1%
Activity [7]: 40.1%

COC(=O)c1c(O)c2ccccc2n(C)c1=O
inhibition [1]: 72.4%
inhibition in vivo at 10 µmol/kg [2]: 58.8%
Activity [3]: 8.3%
Activity [4]: 7.4%
Activity [5]: 17.5%
Activity [6]: 18.4%
Activity [7]: 45%

Cn1c(=O)c(C(=O)NCCNC(=O)CCCCC2CCSS2)c(O)c2ccccc21 (stereo unspecified)
inhibition [1]: 66.5%
inhibition in vivo at 10 µmol/kg [2]: 48.2%
Activity [3]: 10.9%
Activity [4]: 3.4%
Activity [5]: 28.8%
Activity [6]: 40.1%
Activity [7]: 67.9%

Cn1c(=O)c(C(=O)NCCCCCCN)c(O)c2ccccc21
inhibition [1]: 92.1%
inhibition in vivo at 10 µmol/kg [2]: 68.5%
Activity [3]: 3.1%
Activity [4]: 8.3%
Activity [5]: 13.7%
Activity [6]: 21.9%
Activity [7]: 59.3%

Nc1ccccc1NC(=O)c1c(O)c2ccccc2n(-c2ccccc2)c1=O
Activity [1]: inactive
inhibition in vivo at 10 µmol/kg [2]: 48.5%
Activity [3]: 9.4%
Activity [4]: 16.3%
Activity [5]: 21.3%
Activity [6]: 34.7%
Activity [7]: 98%

O=C(CCCCC1CCSS1)Nc1ccccc1NC(=O)c1c(O)c2ccccc2n(-c2ccccc2)c1=O (stereo unspecified)
inhibition [1]: 100%
inhibition in vivo at 10 µmol/kg [2]: 63%
Activity [3]: 9.7%
Activity [4]: 16.1%
Activity [5]: 11%
Activity [6]: 28.5%
Activity [7]: inactive

COc1ccc2c(c1)c(CC(=O)O)c(C)n2C(=O)c1ccc(Cl)cc1 [INDOMETHACIN]
inhibition in vivo at 10 µmol/kg [2]: 47%

Nc1ccc(NC(=O)c2c(O)c3ccccc3n(-c3ccccc3)c2=O)cc1
inhibition [1]: 58.9%
inhibition in vivo at 10 µmol/kg [2]: 56.4%
Activity [3]: 89%
Activity [4]: 88.3%
Activity [5]: 94.4%
Activity [6]: 89.2%
Activity [7]: 10%

NCCNC(=O)c1c(O)c2ccccc2n(-c2ccccc2)c1=O
inhibition [1]: 82.3%
inhibition in vivo at 10 µmol/kg [2]: 68.1%
Activity [3]: 7.2%
Activity [4]: 10%
Activity [5]: 1.4%
Activity [6]: 7.9%
Activity [7]: 78.6%

COC(=O)c1c(O)c2ccccc2n(-c2ccccc2)c1=O
inhibition [1]: 100%
inhibition in vivo at 10 µmol/kg [2]: 37.1%
Activity [3]: 9.1%
Activity [4]: 9.1%
Activity [5]: 16.8%
Activity [6]: 19.3%
Activity [7]: 95%

CC(Cc1ccc(O)c(O)c1)C(C)Cc1ccc(O)c(O)c1 (stereo unspecified)
Activity [5]: 96.5%
Activity [6]: 98%

O=C(CCCCC1CCSS1)NCCNC(=O)c1c(O)c2ccccc2n(-c2ccccc2)c1=O (stereo unspecified)
Activity [1]: inactive
inhibition in vivo at 10 µmol/kg [2]: 45.5%
Activity [3]: 6.4%
Activity [4]: 7.8%
Activity [5]: inactive
Activity [6]: 14.1%
Activity [7]: 0%

Cc1c(C)c2c(c(C)c1O)CCC(C)(C(=O)O)O2 (stereo unspecified)
Activity [7]: 88.2%

NCCCCCCNC(=O)c1c(O)c2ccccc2n(-c2ccccc2)c1=O
inhibition [1]: 17.6%
inhibition in vivo at 10 µmol/kg [2]: 68.8%
Activity [3]: 11.6%
Activity [4]: 17.5%
Activity [5]: 19.3%
Activity [6]: 28.1%
Activity [7]: 27.1%

Cn1c(=O)c(C(=O)Nc2ccccc2N)c(O)c2ccccc21
inhibition [1]: 71.3%
inhibition in vivo at 10 µmol/kg [2]: 85.3%
Activity [3]: 6%
Activity [4]: 13.5%
Activity [5]: 28.8%
Activity [6]: 41.4%
Activity [7]: 60.5%

O=C(CCCCC1CCSS1)NCCCCCCNC(=O)c1c(O)c2ccccc2n(-c2ccccc2)c1=O (stereo unspecified)
inhibition [1]: 64%
inhibition in vivo at 10 µmol/kg [2]: 50%
Activity [3]: 6.2%
Activity [4]: 10.2%
Activity [5]: 23.9%
Activity [6]: 29.5%
Activity [7]: inactive
